{
  "source": "PubChem BioAssay",
  "note": "Active and inactive are the calls of the source.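 The calls were made as follows, unless noted: active = growth inhibition above 25% in both replicates, a cutoff set 3 SD above the mean; inconclusive = above 25% in only one replicate; inactive = the rest.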",
  "data": [
    {"assay": "S. cerevisiae growth inhibition in permissive medium (OD615), pilot counter-assay for S. cerevisiae lifespan shortening project, permissive growth control (AID 705)", "conditions": "OD615, 24 h, at 10 µM, active compounds read high", "procedure,_shortened": "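System: engineered DeaD yeast; Medium: permissive raffinose/galactose medium; Compound dosing: 10 µM single dose, 0.25% DMSO; Incubation: 4 h cell pre-growth, 24 h exposure at 30 °C; Technique: OD at 615 nm; Evaluation: growth inhibition from lowered OD615 after 24 h.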", "values": [
      {"compound": "CCOCCOC(=O)C1=C(C)N(C)C(=O)NC1c1ccccc1Cl", "note": "(stereo not given)", "growth inhibition": "1.35% (inactive)"},
      {"compound": "COc1ccc(C(=O)NCC(c2cccnc2)N2CCN(c3ccccc3)CC2)cc1OC", "note": "(stereo not given)", "growth inhibition": "-5.73% (inactive)"},
      {"compound": "CCCCCCN=CC1=C(O)C(C(=O)OC)C(C)(C)CC1=O", "note": "(stereo not given)", "growth inhibition": "-10.1% (inactive)"},
      {"compound": "COCCN1C=C(C(=O)OC)C(c2ccc3c(c2)OCO3)C(C(=O)OC)=C1", "growth inhibition": "-9.64% (inactive)"},
      {"compound": "CCCCCOC(=O)Cn1c(=O)oc2ccccc21", "growth inhibition": "-7.12% (inactive)"},
      {"compound": "O=C(NCc1ccco1)c1nnc(Cc2ccc(F)cc2)o1", "growth inhibition": "-18.4% (inactive)"},
      {"compound": "CCOC(=O)CSc1nc2sc(C(=O)O)c(C)c2c(=O)[nH]1", "growth inhibition": "0.2% (inactive)"},
      {"compound": "COc1ccc(NC(=O)C2c3cc(OC)c(OC)cc3C(=O)N(C)C2c2cccnc2)cc1OC", "note": "(stereo not given)", "growth inhibition": "-1.76% (inactive)"},
      {"compound": "Fc1ccc(-n2[nH]nnc2=S)cc1N1CCCC1", "growth inhibition": "-3.75% (inactive)"},
      {"compound": "CCc1c(C)sc(NC(=O)c2cccs2)c1C(=O)OC(C)C", "growth inhibition": "-3.37% (inactive)"},
      {"compound": "COC(=O)c1cc(OC)c(OC)cc1NC(=O)c1c(-c2ccccc2Cl)noc1C", "growth inhibition": "5.77% (inactive)"},
      {"compound": "CC1=C(C(=O)OCC2CCCO2)C(c2ccncc2)C2=C(CCCC2=O)N1", "note": "(stereo not given)", "growth inhibition": "-16.7% (inactive)"},
      {"compound": "COc1ccc(S(=O)(=O)N2CCC(C(=O)N3CCc4ccccc4C3)CC2)cc1OC", "growth inhibition": "1.07% (inactive)"},
      {"compound": "O=C(CN1CCOc2ccccc21)N1CCC(Cc2ccccc2)CC1", "growth inhibition": "-3.59% (inactive)"},
      {"compound": "CCOCCCNC(=O)C(c1ccc(Cl)cc1)N1CCN(c2ccccc2)CC1", "note": "(stereo not given)", "growth inhibition": "-7.14% (inactive)"},
      {"compound": "COC(=O)c1c(NC(=O)CSc2nnnn2-c2ccccc2)sc2c1CCC(C)C2", "note": "(stereo not given)", "growth inhibition": "-21.3% (inactive)"},
      {"compound": "COC(=O)C1C(C(C)C)N(c2ccccc2)OC1(C)O", "note": "(stereo not given)", "growth inhibition": "-11.8% (inactive)"},
      {"compound": "O=C(CCSCCC(=O)NCc1cccs1)NCc1cccs1", "growth inhibition": "-5.92% (inactive)"},
      {"compound": "CCOc1ccc(-n2c(SCC(=O)NCc3ccco3)nc3c([nH]c4ccccc43)c2=O)cc1", "growth inhibition": "-2.76% (inactive)"},
      {"compound": "Cc1ccc2oc(=O)c3cnn(CC(=O)NCCN(C)C)c3c2c1", "growth inhibition": "-13% (inactive)"},
      {"compound": "Cc1ccc(C(C)C)c(OCC(=O)N2CCOCC2)c1", "growth inhibition": "-10.1% (inactive)"},
      {"compound": "Cc1ccc(-c2nnc(SCC(=O)Nc3ccccc3F)o2)cc1", "growth inhibition": "-11.9% (inactive)"},
      {"compound": "c1ccc(CN2CCN(c3nc4ccccc4n4cnnc34)CC2)cc1", "growth inhibition": "-4.76% (inactive)"},
      {"compound": "O=C(Cn1nc(C(=O)O)c2ccccc2c1=O)NCC1CCCO1", "note": "(stereo not given)", "growth inhibition": "-4.73% (inactive)"},
      {"compound": "Cc1ccc2c(c1)c1c(n2CC(O)CN2C(=O)CNC2=O)C(=O)CCC1", "note": "(stereo not given)", "growth inhibition": "3.38% (inactive)"},
      {"compound": "CCCCNc1ncnc2c1cnn2-c1ccc(Cl)cc1", "growth inhibition": "-7.84% (inactive)"},
      {"compound": "Cc1ccc(-n2ncc3c(NCCCn4ccnc4)ncnc32)c(C)c1", "growth inhibition": "-3.41% (inactive)"},
      {"compound": "CCOC(=O)c1sc(NC(=O)C2CCCO2)c(C(=O)OCC)c1C", "note": "(stereo not given)", "growth inhibition": "-9.48% (inactive)"},
      {"compound": "CC(C)Oc1ccc(N2CC(C(=O)Nc3ccc4c(c3)OCO4)CC2=O)cc1", "note": "(stereo not given)", "growth inhibition": "-13.3% (inactive)"},
      {"compound": "CC(=O)c1cc(F)c(N2CCN(CCC#N)CC2)cc1C", "growth inhibition": "-3.07% (inactive)"},
      {"compound": "CC12CC(NC(=O)N1CCc1ccccc1)c1ccccc1O2", "note": "(stereo not given)", "growth inhibition": "-8.73% (inactive)"},
      {"compound": "COc1ccc2nc(NC(=O)c3ccc4ncsc4c3)sc2c1", "growth inhibition": "0.465% (inactive)"},
      {"compound": "CCOC(=O)c1c(NC(C)=O)no[n+]1[O-]", "growth inhibition": "-14.2% (inactive)"},
      {"compound": "COc1ccc(N2CCN(CCCNS(=O)(=O)c3ccc4c(c3)oc(=O)n4C)CC2)cc1", "growth inhibition": "-8.8% (inactive)"},
      {"compound": "Cn1c(C(=O)N2CCCCCC2)cc2c(=O)n(C)c3ccccc3c21", "growth inhibition": "-8.92% (inactive)"},
      {"compound": "COc1ccc(N(CC(=O)Nc2cc(OC)ccc2OC)S(=O)(=O)c2c(C)nn(C)c2C)cc1", "growth inhibition": "-7.47% (inactive)"},
      {"compound": "Cn1c2ccc(Cl)cc2c2nc3ccccc3nc21", "growth inhibition": "-12.8% (inactive)"},
      {"compound": "COc1ccc(C(=O)N2CCC(C(=O)Nc3ccc(OC)c(OC)c3)CC2)cc1", "growth inhibition": "-6.75% (inactive)"},
      {"compound": "Cc1ccc(O)c(-c2cc(C(F)(F)C(F)F)nc(-c3ccccc3)n2)c1", "growth inhibition": "-21.9% (inactive)"},
      {"compound": "COc1ccccc1-c1nnc(SCC(=O)N2CCOCC2)o1", "growth inhibition": "-12.5% (inactive)"}
    ]},
    {"assay": "S. cerevisiae growth inhibition in restrictive medium, OD615, pilot screen, restrictive growth control, yeast lifespan reduction project (AID 706;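 active = growth inhibition above a set limit, 3 SD over mean compound inhibition, in both replicates, cut at about 43% in these data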;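 also: modified DeaD lifespan yeast strain shifted to restrictive glucose medium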)", "conditions": "OD615, 48 h, at 10 µM, active compounds read high", "procedure,_shortened": "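Material: modified S. cerevisiae; buffer or medium: CSMM-D glucose medium; doses: one concentration, 10 µM final, 0.25% DMSO; incubation: 48 h compound exposure at 30 °C; detection: optical density at 615 nm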", "values": [
      {"compound": "CCOCCOC(=O)C1=C(C)N(C)C(=O)NC1c1ccccc1Cl", "note": "(stereo not given)", "growth inhibition": "-7.18% (inactive)"},
      {"compound": "COc1ccc(C(=O)NCC(c2cccnc2)N2CCN(c3ccccc3)CC2)cc1OC", "note": "(stereo not given)", "growth inhibition": "0.095% (inactive)"},
      {"compound": "CCCCCCN=CC1=C(O)C(C(=O)OC)C(C)(C)CC1=O", "note": "(stereo not given)", "growth inhibition": "-3.98% (inactive)"},
      {"compound": "COCCN1C=C(C(=O)OC)C(c2ccc3c(c2)OCO3)C(C(=O)OC)=C1", "growth inhibition": "1.92% (inactive)"},
      {"compound": "CCCCCOC(=O)Cn1c(=O)oc2ccccc21", "growth inhibition": "4.42% (inactive)"},
      {"compound": "O=C(NCc1ccco1)c1nnc(Cc2ccc(F)cc2)o1", "growth inhibition": "-12.9% (inactive)"},
      {"compound": "CCOC(=O)CSc1nc2sc(C(=O)O)c(C)c2c(=O)[nH]1", "growth inhibition": "-4.45% (inactive)"},
      {"compound": "COc1ccc(NC(=O)C2c3cc(OC)c(OC)cc3C(=O)N(C)C2c2cccnc2)cc1OC", "note": "(stereo not given)", "growth inhibition": "-0.86% (inactive)"},
      {"compound": "Fc1ccc(-n2[nH]nnc2=S)cc1N1CCCC1", "growth inhibition": "3.59% (inactive)"},
      {"compound": "CCc1c(C)sc(NC(=O)c2cccs2)c1C(=O)OC(C)C", "growth inhibition": "5.3% (inactive)"},
      {"compound": "COC(=O)c1cc(OC)c(OC)cc1NC(=O)c1c(-c2ccccc2Cl)noc1C", "growth inhibition": "-2.39% (inactive)"},
      {"compound": "CC1=C(C(=O)OCC2CCCO2)C(c2ccncc2)C2=C(CCCC2=O)N1", "note": "(stereo not given)", "growth inhibition": "-8.36% (inactive)"},
      {"compound": "COc1ccc(S(=O)(=O)N2CCC(C(=O)N3CCc4ccccc4C3)CC2)cc1OC", "growth inhibition": "1.26% (inactive)"},
      {"compound": "O=C(CN1CCOc2ccccc21)N1CCC(Cc2ccccc2)CC1", "growth inhibition": "21.2% (inactive)"},
      {"compound": "CCOCCCNC(=O)C(c1ccc(Cl)cc1)N1CCN(c2ccccc2)CC1", "note": "(stereo not given)", "growth inhibition": "6.11% (inactive)"},
      {"compound": "COC(=O)c1c(NC(=O)CSc2nnnn2-c2ccccc2)sc2c1CCC(C)C2", "note": "(stereo not given)", "growth inhibition": "-21.2% (inactive)"},
      {"compound": "COC(=O)C1C(C(C)C)N(c2ccccc2)OC1(C)O", "note": "(stereo not given)", "growth inhibition": "-7.98% (inactive)"},
      {"compound": "O=C(CCSCCC(=O)NCc1cccs1)NCc1cccs1", "growth inhibition": "3.44% (inactive)"},
      {"compound": "CCOc1ccc(-n2c(SCC(=O)NCc3ccco3)nc3c([nH]c4ccccc43)c2=O)cc1", "growth inhibition": "-7.4% (inactive)"},
      {"compound": "Cc1ccc2oc(=O)c3cnn(CC(=O)NCCN(C)C)c3c2c1", "growth inhibition": "-11.6% (inactive)"},
      {"compound": "Cc1ccc(C(C)C)c(OCC(=O)N2CCOCC2)c1", "growth inhibition": "-20.3% (inactive)"},
      {"compound": "Cc1ccc(-c2nnc(SCC(=O)Nc3ccccc3F)o2)cc1", "growth inhibition": "2.46% (inactive)"},
      {"compound": "c1ccc(CN2CCN(c3nc4ccccc4n4cnnc34)CC2)cc1", "growth inhibition": "-16.2% (inactive)"},
      {"compound": "O=C(Cn1nc(C(=O)O)c2ccccc2c1=O)NCC1CCCO1", "note": "(stereo not given)", "growth inhibition": "-13.3% (inactive)"},
      {"compound": "Cc1ccc2c(c1)c1c(n2CC(O)CN2C(=O)CNC2=O)C(=O)CCC1", "note": "(stereo not given)", "growth inhibition": "7.05% (inactive)"},
      {"compound": "CCCCNc1ncnc2c1cnn2-c1ccc(Cl)cc1", "growth inhibition": "-18.1% (inactive)"},
      {"compound": "Cc1ccc(-n2ncc3c(NCCCn4ccnc4)ncnc32)c(C)c1", "growth inhibition": "-7.83% (inactive)"},
      {"compound": "CCOC(=O)c1sc(NC(=O)C2CCCO2)c(C(=O)OCC)c1C", "note": "(stereo not given)", "growth inhibition": "-8.48% (inactive)"},
      {"compound": "CC(C)Oc1ccc(N2CC(C(=O)Nc3ccc4c(c3)OCO4)CC2=O)cc1", "note": "(stereo not given)", "growth inhibition": "-4.22% (inactive)"},
      {"compound": "CC(=O)c1cc(F)c(N2CCN(CCC#N)CC2)cc1C", "growth inhibition": "-19.6% (inactive)"},
      {"compound": "CC12CC(NC(=O)N1CCc1ccccc1)c1ccccc1O2", "note": "(stereo not given)", "growth inhibition": "-25% (inactive)"},
      {"compound": "COc1ccc2nc(NC(=O)c3ccc4ncsc4c3)sc2c1", "growth inhibition": "13% (inactive)"},
      {"compound": "CCOC(=O)c1c(NC(C)=O)no[n+]1[O-]", "growth inhibition": "-12.3% (inactive)"},
      {"compound": "COc1ccc(N2CCN(CCCNS(=O)(=O)c3ccc4c(c3)oc(=O)n4C)CC2)cc1", "growth inhibition": "2.4% (inactive)"},
      {"compound": "Cn1c(C(=O)N2CCCCCC2)cc2c(=O)n(C)c3ccccc3c21", "growth inhibition": "-2.14% (inactive)"},
      {"compound": "COc1ccc(N(CC(=O)Nc2cc(OC)ccc2OC)S(=O)(=O)c2c(C)nn(C)c2C)cc1", "growth inhibition": "-15.8% (inactive)"},
      {"compound": "Cn1c2ccc(Cl)cc2c2nc3ccccc3nc21", "growth inhibition": "-4% (inactive)"},
      {"compound": "COc1ccc(C(=O)N2CCC(C(=O)Nc3ccc(OC)c(OC)c3)CC2)cc1", "growth inhibition": "-8.78% (inactive)"},
      {"compound": "Cc1ccc(O)c(-c2cc(C(F)(F)C(F)F)nc(-c3ccccc3)n2)c1", "growth inhibition": "-10.4% (inactive)"},
      {"compound": "COc1ccccc1-c1nnc(SCC(=O)N2CCOCC2)o1", "growth inhibition": "0.015% (inactive)"}
    ]}
  ]
}
